Values belong to the compound of their own block, whether it stands above or below them. Activity calls are given as the source filed them. No cut-off for these calls is given here.
Key:
[1] = biological target: T1, Geranylgeranyl pyrophosphate synthase (Homo sapiens) (UniProt O95749); experiment: Inhibition of GGDPS in human RPMI-8226 cells assessed as lowest effective concentration required to show unmodified Rap1a band up to 100 uM after 48 hrs by immunoblot analysis; type: cell-based; settings: dose microM <=100, time 48.0 hrs
T1 sequence (whole entry): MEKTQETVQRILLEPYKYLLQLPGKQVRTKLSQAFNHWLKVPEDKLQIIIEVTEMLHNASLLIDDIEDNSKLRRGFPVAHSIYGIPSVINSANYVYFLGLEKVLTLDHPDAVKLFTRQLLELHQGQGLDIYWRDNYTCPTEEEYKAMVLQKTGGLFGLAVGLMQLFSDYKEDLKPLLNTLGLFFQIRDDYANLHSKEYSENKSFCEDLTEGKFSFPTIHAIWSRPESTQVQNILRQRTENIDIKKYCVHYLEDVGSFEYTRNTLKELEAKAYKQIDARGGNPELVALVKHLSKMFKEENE
Summary of the method: (§1)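 LEC is the lowest concentration giving both a visible unmodified Rap1a band and a statistically significant rise in lambda light chain (ELISA, two-tailed t-test, p<0.05). RPMI-8226 cells were treated for 48 h. The Rap1a antibody detects only unmodified Rap1a, with β-tubulin as loading control. Lysates were made in RIPA buffer and normalised by BCA.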

RPMI-8226 = experiment: Cytotoxicity against human RPMI-8226 cells assessed as decrease in cell viability at 10 to 100 uM measured after 48 hrs by MTT assay; type: functional, cell-based; settings: dose 10-100 µM
Summary of the method: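 RPMI-8226 myeloma cells seeded at 2.5 × 10^4 cells per 100 μL well and exposed to compound for 48 h, then MTT read-out. Absorbance of solvent-only control cells set as 100% MTT activity. Data expressed as percentage of control, mean ± SD, n=4.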

[2] = biological target: T2, Geranylgeranyl pyrophosphate synthase (Homo sapiens, UniProt O95749); experiment: Inhibition of recombinant GGDPS (unknown origin) using FPP and [14C] IPP as substrate preincubated for 10 mins followed by substrate addition measured after 30 mins by liquid scintillation counting method
T2 sequence (O95749 whole entry): T1 sequence (whole entry)
Summary of the method: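 In the enzyme assay, each compound was tested in duplicate at multiple concentrations, with three independent experiments. IC50 values were derived from concentration-response curve analysis.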

[3] = biological target: T1, Geranylgeranyl pyrophosphate synthase (Homo sapiens); experiment: Inhibition of GGDPS in human RPMI-8226 cells assessed as lowest effective concentration required to show unmodified Rap1a band after 48 hrs by immunoblot analysis; type: cell-based; summary of the method: as §1
[4] = biological target: T1, Geranylgeranyl pyrophosphate synthase (Homo sapiens); experiment: Inhibition of GGDPS in human RPMI-8226 cells assessed as disruption of farnesylation at 0.05 to 0.5 uM measured after 48 hrs by immunoblot analysis; type: cell-based; settings: dose 0.05-0.5 µM
Summary of the method: (§2)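 H-Ras farnesylation was checked by immunoblot after RPMI-8226 cells (ATCC) were exposed to compound for 48 h, with lovastatin 10 μM as positive control. Whole-cell RIPA lysates with protease/phosphatase inhibitors were protein-normalised by BCA, run on SDS-PAGE and transferred to PVDF. Blots were probed for H-Ras with β-tubulin as loading control and detected with HRP secondary/ECL. Gels are representative of three independent studies.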

[5] = biological target: T1, Geranylgeranyl pyrophosphate synthase (Homo sapiens); experiment: Inhibition of GGDPS in human RPMI-8226 cells assessed as disruption of farnesylation at 0.1 to 1 uM measured after 48 hrs by immunoblot analysis; type: cell-based; settings: dose 0.1-1 µM; summary of the method: as §2
[6] = biological target: T1, Geranylgeranyl pyrophosphate synthase (Homo sapiens); experiment: Inhibition of GGDPS in human RPMI-8226 cells assessed as increase in intracellular lambda chain level after 48 hrs by ELISA; type: cell-based
Summary of the method: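 Intracellular lambda light chain was quantified by ELISA in the same 48 h RPMI-8226 lysates prepared for immunoblotting, with lovastatin 10 μM as positive control. Values are percentage of untreated control, mean ± SD, n=3. Two-tailed t-test against untreated cells, significance at p<0.05.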

Compound: CC(C)=CCC/C(C)=C/Cn1cc(CCP(=O)(O)O)nn1
inhibition [1]: inactive
Activity (RPMI-8226): inactive
IC50 [2]: > 100000 nM

LED [3]: 0.5 µM
Compound: CC(C)=CCC/C(C)=C/Cn1cc(CC(P(=O)(O)O)P(=O)(O)O)nn1

Compound: CC(C)=CCC/C(C)=C/Cn1cc(CC(CN)(P(=O)(O)O)P(=O)(O)O)nn1
LED [3]: 0.5 µM
Activity (RPMI-8226): Active
IC50 [2]: 2000 nM

Compound: CC(C)=CCC/C(C)=C/Cn1cc(CC(O)(P(=O)(O)O)P(=O)(O)O)nn1
LED [3]: 0.1 µM
Activity (RPMI-8226): Active
inhibition [4]: inactive

Compound: CC(C)=CCC/C(C)=C/Cn1cc(C=C(P(=O)(O)O)P(=O)(O)O)nn1
LED [3]: 0.25 µM
Activity (RPMI-8226): Active
IC50 [2]: 2700 nM
inhibition [5]: inactive

Compound: CC(C)=CCC/C(C)=C/Cn1cc(C2CC2(P(=O)(O)O)P(=O)(O)O)nn1 (stereo not given)
LED [3]: 0.5 µM
Activity (RPMI-8226): Active
IC50 [2]: 1600 nM
inhibition [5]: inactive

Compound: CC(C)=CCC/C(C)=C/Cn1cc(CC(F)(P(=O)(O)O)P(=O)(O)O)nn1
inhibition [6]: Active
LED [3]: 0.25 µM
Activity (RPMI-8226): Active
IC50 [2]: 3000 nM
inhibition [5]: inactive

Compound: C=C(Cc1cn(C/C=C(\C)CCC=C(C)C)nn1)P(=O)(O)O
inhibition [1]: inactive
Activity (RPMI-8226): inactive
IC50 [2]: > 100000 nM

LED [3]: 0.1 µM
IC50 [2]: 1300 nM
Compound: CC(C)=CCC/C(C)=C/Cn1cc(CC(C)(P(=O)(O)O)P(=O)(O)O)nn1

LED [3]: 2.5 µM
IC50 [2]: 5900 nM
Compound: CCC(Cc1cn(C/C=C(\C)CCC=C(C)C)nn1)(P(=O)(O)O)P(=O)(O)O

Reference: ChEMBL document CHEMBL4811322, “Impact of α-modifications on the activity of triazole bisphosphonates as geranylgeranyl diphosphate synthase inhibitors” (Bioorg Med Chem, 2021)
